Data published in publication PMC5014123 (Nature communications, 2015).
Like-named read-outs stand apart in the source and are kept apart here.

What was measured:
ADAM8 [1] = target: T1, ADAM8 (Homo sapiens, UniProt P78325); assay type: cell-based
T1 sequence (P78325 17-824): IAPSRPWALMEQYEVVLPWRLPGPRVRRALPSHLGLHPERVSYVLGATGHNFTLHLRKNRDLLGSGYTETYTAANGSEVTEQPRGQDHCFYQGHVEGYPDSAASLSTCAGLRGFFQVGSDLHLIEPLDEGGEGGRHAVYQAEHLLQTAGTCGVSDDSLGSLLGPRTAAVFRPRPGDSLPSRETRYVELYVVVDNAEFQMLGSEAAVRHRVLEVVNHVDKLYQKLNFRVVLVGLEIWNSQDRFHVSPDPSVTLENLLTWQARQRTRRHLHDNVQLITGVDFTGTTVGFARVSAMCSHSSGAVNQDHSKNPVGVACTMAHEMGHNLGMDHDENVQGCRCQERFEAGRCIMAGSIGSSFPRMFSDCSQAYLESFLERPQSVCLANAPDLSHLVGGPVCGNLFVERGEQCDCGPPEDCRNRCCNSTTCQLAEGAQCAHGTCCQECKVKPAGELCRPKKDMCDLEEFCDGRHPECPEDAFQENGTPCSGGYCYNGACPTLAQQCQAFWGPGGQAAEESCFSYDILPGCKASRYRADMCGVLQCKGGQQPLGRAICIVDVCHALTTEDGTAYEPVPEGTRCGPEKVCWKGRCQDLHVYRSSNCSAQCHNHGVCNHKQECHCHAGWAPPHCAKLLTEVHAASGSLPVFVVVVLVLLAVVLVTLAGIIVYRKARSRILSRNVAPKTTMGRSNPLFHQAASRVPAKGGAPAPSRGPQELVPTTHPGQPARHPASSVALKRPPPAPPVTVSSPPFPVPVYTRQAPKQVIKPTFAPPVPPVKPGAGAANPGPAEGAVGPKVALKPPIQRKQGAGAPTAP

ADAM8 [2] = target: T2, ADAM8 (Homo sapiens, UniProt P78325); assay type: biochemical
T2 sequence (P78325 17-497): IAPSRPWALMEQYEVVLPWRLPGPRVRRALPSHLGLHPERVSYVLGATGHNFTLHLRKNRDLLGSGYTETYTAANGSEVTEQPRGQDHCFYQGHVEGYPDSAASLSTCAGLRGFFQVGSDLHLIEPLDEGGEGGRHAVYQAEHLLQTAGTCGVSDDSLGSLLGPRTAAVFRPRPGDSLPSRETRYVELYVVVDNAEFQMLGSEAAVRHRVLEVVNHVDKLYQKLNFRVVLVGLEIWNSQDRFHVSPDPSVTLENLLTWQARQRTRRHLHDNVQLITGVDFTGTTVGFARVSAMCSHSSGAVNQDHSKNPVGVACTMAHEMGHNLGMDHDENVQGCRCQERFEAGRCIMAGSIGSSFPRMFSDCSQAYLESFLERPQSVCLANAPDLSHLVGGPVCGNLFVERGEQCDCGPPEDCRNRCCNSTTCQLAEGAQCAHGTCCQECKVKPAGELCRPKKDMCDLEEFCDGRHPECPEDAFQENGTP

MMP-14 = assay: PrAMA inference of MMP-14 activity in PDAC cell lines; assay type: cell-based, human; conditions: Panc1_A8 cells, 1 µM, 24 hours, relative to vehicle
How it was run: (§1)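 Cells were cultured in duplicate for 24 h in serum-free, phenol-red-free DMEM, and medium and sucrose-buffer membrane fractions were collected. […] Activities were inferred from fold-change cleavage rates against purified-enzyme specificity matrices, in three repeats. Panc1_A8 received 1 uM test compound for 24 h versus vehicle; AsPC-1 knockdowns were compared with shCtrl.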

MMP-2 = assay: PrAMA inference of MMP-2 activity in PDAC cell lines; assay type: cell-based, human; conditions: Panc1_A8 cells, 1 µM, 24 hours, relative to vehicle
How it was run: as §1

ADAM8 [3] = target: T1, ADAM8; assay: PrAMA inference of ADAM8 activity in PDAC cell lines; assay type: cell-based; conditions: Panc1_A8 cells, 1 µM, 24 hours, relative to vehicle
ERK1/2 phosphorylation = assay: Western blot of ERK1/2 phosphorylation in Panc1 cells; assay type: cell-based, human; conditions: Panc1_A8 cells; BK-1361 500 nM; U0126 10 µM
How it was run: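 ERK1/2 phosphorylation in Panc1_ctrl and Panc1_A8 cell lysates was detected by western blot with antibodies against the phosphorylated kinase forms, with or without 500 nM test compound.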

Panc1_A8 cells = assay: Invasion assay of Panc1_A8 cells; assay type: cell-based, human; conditions: matrigel, 10 µM, 18h
How it was run: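 Panc1_ctrl and Panc1_A8 cells were run in duplicate with the ERK1/2 inhibitor U0126 (10 uM) for 18 h. Invasiveness is expressed relative to control. Statistics were by ANOVA and Student's t-test.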

| IC50 (ADAM8 [1]) [nM] | IC50 (ADAM8 [2]) [nM] | ADAM8 activity (PrAMA), Panc1_A8 (ADAM8 [3]) | SMILES | MMP-14 activity (PrAMA), Panc1_A8 (MMP-14) | MMP-2 activity (PrAMA), Panc1_A8 (MMP-2) | ERK1/2 phosphorylation (pERK1/2) (ERK1/2 phosphorylation) | invasion of Panc1_A8 cells (ERK1/2 inhibitor) (Panc1_A8 cells) |
| --- | --- | --- | --- | --- | --- | --- | --- |
| 1250 ± 103 | 1050 ± 154 | – | CNC(=O)[C@@H](NC(=O)[C@H](CC(C)C)[C@H](O)C(=O)NO)C(C)(C)C [BB-2516, Marimastat] | – | – | – | – |
| 57 ± 6 | – | reduced | CNC(=O)[C@H](Cc1ccccc1)NC(=O)[C@H](CC(C)C)[C@H](CSc1cccs1)C(=O)NO [BB-94, Batimastat] | reduced | reduced | – | – |
| – | – | not affected | N#CC(=C(/N)Sc1ccccc1N)/C(C#N)=C(/N)Sc1ccccc1N [U0126] | greater effect | slight effect | blocked ERK1/2 phosphorylation | decreased invasion |
